{"data": "Experimental data of several laboratories", "BRAF": "Serine/threonine-protein kinase B-raf (BRAF, Homo sapiens, UniProt P15056)", "BRAF V600E": "Serine/threonine-protein kinase B-raf (BRAF, Homo sapiens, UniProt P15056, V600E)", "note": "Protocols differ between the studies behind these lines."}
{"Structure (SMILES)": "O=C(Nc1cnn(-c2csc(C(=O)NC3COC3)c2)c1)Nc1c(F)cccc1Cl", "target": "BRAF", "test": "enzyme activity, inhibitor", "setting": "5 µM", "quantity": "remaining activity", "result": "99.9%"}
{"Structure (SMILES)": "Cc1ccc(C(=O)Nc2ccc(CN3CCN(C)CC3)c(C(F)(F)F)c2)cc1C#Cc1cnc2cccnn12", "target": "BRAF", "test": "cell-free assay", "setting": "23.5 nM", "quantity": "remaining signal", "result": "15%"}
{"Structure (SMILES)": "COc1ccc2c(c1)O[C@H](c1ccc(OC)c(OC)c1)C[C@@H]2NC(=O)C1(c2ccc3c(c2)OC(F)(F)O3)CC1", "target": "BRAF V600E", "test": "cell-free assay, competition with immobilised ligand", "setting": "1 µM", "quantity": "remaining binding", "result": "93%"}
{"Structure (SMILES)": "Cc1sc(C(=O)NC2COC2)cc1-n1cc(NC(=O)Nc2c(F)cccc2Cl)cn1", "target": "BRAF", "test": "enzyme activity, inhibitor", "setting": "10 µM", "quantity": "remaining activity", "result": "105%"}
{"Structure (SMILES)": "O=C1NC(c2ccccn2)Sc2ccccc21 (stereo not drawn)", "target": "BRAF V600E", "test": "cell-free assay, competition with immobilised ligand", "setting": "1 µM", "quantity": "remaining binding", "result": "94%"}
{"Structure (SMILES)": "COc1ccc(-c2csc(NN=C(CS(=O)(=O)c3ccccc3)c3ccc(F)cc3)n2)cc1", "target": "BRAF V600E", "test": "enzyme activity, inhibitor, ATP luminescence", "setting": "1 µM", "quantity": "inhibition", "result": "72%"}
{"Structure (SMILES)": "c1nc2c(Nc3ccc4c(c3)OCCO4)nc(Nc3ccc4c(c3)OCCO4)nc2[nH]1", "target": "BRAF", "test": "enzyme activity, inhibitor", "setting": "10 µM", "quantity": "activity vs control", "result": "92%"}
{"Structure (SMILES)": "Cc1c(NC(=O)c2cc(C(N)=O)nc3cc(F)ccc23)c(C(F)(F)F)nn1Cc1ccc(C(C)(C)C)cc1", "target": "BRAF V600E", "test": "cell-free assay, competition with immobilised ligand", "setting": "1 µM", "quantity": "remaining binding", "result": "98%"}
{"Structure (SMILES)": "Cc1cc(NC(=O)c2cccc3cc(-c4cccc5[nH]nc(N)c45)ccc23)ccc1F", "target": "BRAF", "test": "enzyme activity, inhibitor", "setting": "0.1 µM", "quantity": "activity vs control", "result": "99%"}
{"Structure (SMILES)": "CC(C)(C)c1nc(-c2cccc(NS(=O)(=O)c3c(F)cccc3F)c2F)c(-c2ccnc(N)n2)s1", "target": "BRAF V600E", "test": "enzyme activity, inhibitor, ATP luminescence", "setting": "1 µM", "quantity": "inhibition", "result": "81%"}
{"Structure (SMILES)": "Cc1cnn2ncc(-c3ccnc(N(C)C)n3)c2c1", "target": "BRAF V600E", "test": "binding", "setting": "1 µM", "quantity": "remaining binding", "result": "91%"}
{"Structure (SMILES)": "Cn1nc(C(=O)NCc2ccc(C(=O)O)cc2)cc1-c1ccc2[nH]ccc2c1", "target": "BRAF", "test": "cell-free assay, competition with immobilised ligand", "setting": "0.1 µM", "quantity": "remaining binding", "result": "74%"}
{"Structure (SMILES)": "C[S+]([O-])c1ccc(-c2nc(-c3ccncc3)c(-c3ccc(F)cc3)[nH]2)cc1 (stereo not drawn)", "target": "BRAF", "test": "cell-free assay", "setting": "0.5 µM", "quantity": "remaining signal", "result": "78.8%"}
{"Structure (SMILES)": "CC1CCCN1c1nccc(-c2cnn3ncccc23)n1 (stereo not drawn)", "target": "BRAF", "test": "binding", "setting": "1 µM", "quantity": "remaining binding", "result": "100%"}
{"Structure (SMILES)": "Cc1ccc(NC(=O)c2ccc(CN3CCN(C)CC3)cc2)cc1Nc1nc(-c2cccnc2)cs1", "target": "BRAF", "test": "cell-free assay", "setting": "0.5 µM", "quantity": "remaining signal", "result": "92.3%"}
{"Structure (SMILES)": "Cc1ccc(C(CS(=O)(=O)c2ccccc2)=NNC2=NC(=O)C(=NNc3ccc([N+](=O)[O-])cc3)S2)cc1", "target": "BRAF V600E", "test": "enzyme activity, inhibitor, ATP luminescence", "setting": "10 nM", "quantity": "inhibition", "result": "31%"}
{"Structure (SMILES)": "CC(C)(C)c1nc(-c2cccc(NS(=O)(=O)c3c(F)cccc3F)c2F)c(-c2ccnc(N)n2)s1", "target": "BRAF V600E", "test": "enzyme activity, inhibitor, radiometric", "setting": "1 µM", "quantity": "activity vs control", "result": "1%"}
{"Structure (SMILES)": "N#CCCc1ccc2c(c1)-c1[nH]c3ccc([N+](=O)[O-])cc3c1CC(=O)N2", "target": "BRAF", "test": "cell-free assay", "setting": "0.5 µM", "quantity": "remaining signal", "result": "99.3%"}
{"Structure (SMILES)": "NC(=S)NN=C(CS(=O)(=O)c1ccccc1)c1ccc(F)cc1", "target": "BRAF V600E", "test": "enzyme activity, inhibitor, ATP luminescence", "setting": "1 µM", "quantity": "inhibition", "result": "76%"}
{"Structure (SMILES)": "Nc1ncnc2occ(-c3ccc(NC(=O)Nc4cc(C(F)(F)F)ccc4F)cc3)c12", "target": "BRAF V600E", "test": "cell-free assay", "setting": "20 µM", "quantity": "remaining signal", "result": "0.05%"}
{"Structure (SMILES)": "Cc1ccc(C(CS(=O)(=O)c2ccccc2)=NNC2=NC(=O)C(=NNc3ccc(Cl)cc3)S2)cc1", "target": "BRAF V600E", "test": "enzyme activity, inhibitor, ATP luminescence", "setting": "1 µM", "quantity": "inhibition", "result": "61%"}
{"Structure (SMILES)": "CC(C)(C)c1nc2c(s1)c1nc(N)ncc1c1ccc(NS(=O)(=O)c3c(F)cccc3F)c(F)c12", "target": "BRAF", "test": "enzyme activity, inhibitor, radiometric", "setting": "1 µM", "quantity": "remaining activity", "result": "27%"}
{"Structure (SMILES)": "CNC(=O)Nc1ccc2c(c1)[C@@]1(CC2)OC(=O)N(CC(=O)N(Cc2ccc(F)cc2)[C@@H](C)C(F)(F)F)C1=O", "target": "BRAF V600E", "test": "cell-free assay, competition with immobilised ligand", "setting": "1 µM", "quantity": "remaining binding", "result": "96%"}
{"Structure (SMILES)": "Cc1ccc(C(CS(=O)(=O)c2ccccc2)=NNc2nc(-c3ccc(OCCCCOc4ccc(-c5csc(NN=C(CS(=O)(=O)c6ccccc6)c6ccc(C)cc6)n5)cc4)cc3)cs2)cc1", "target": "BRAF V600E", "test": "enzyme activity, inhibitor, ATP luminescence", "setting": "1 µM", "quantity": "inhibition", "result": "84%"}
{"Structure (SMILES)": "CNC(=O)c1ccc(Nc2ncc(C(F)(F)F)c(NCc3nccnc3N(C)S(C)(=O)=O)n2)cc1", "target": "BRAF V600E", "test": "cell-free assay, competition with immobilised ligand", "setting": "0.1 µM", "quantity": "remaining binding", "result": "100%"}
{"Structure (SMILES)": "CC(C)(O)[C@H]1CC[C@H](Nc2ccc3ncc(-c4cccc(C(F)(F)F)c4)n3n2)CC1", "target": "BRAF", "test": "enzyme activity, inhibitor", "setting": "1 µM", "quantity": "remaining activity", "result": "93.8%"}
{"Structure (SMILES)": "O=C(Nc1cnc(Oc2ccc(F)cc2)nc1)N1CCc2ncccc2[C@@H]1c1ccc(F)cc1", "target": "BRAF V600E", "test": "cell-free assay, competition with immobilised ligand", "setting": "1 µM", "quantity": "remaining binding", "result": "83%"}
{"Structure (SMILES)": "Cc1ccc(C(=O)NCc2ccsc2)cc1C#Cc1cn(C(C)C)c2ncnc(N)c12", "target": "BRAF V600E", "test": "enzyme activity, inhibitor", "setting": "1 µM", "quantity": "activity vs control", "result": "9%"}
{"Structure (SMILES)": "N[C@@H]1CCN(c2nccc(-c3cnn4ncccc34)n2)C1", "target": "BRAF V600E", "test": "binding", "setting": "1 µM", "quantity": "remaining binding", "result": "97%"}
{"Structure (SMILES)": "Cc1c(NC(=O)c2cc(C(N)=O)nc3cc(F)ccc23)c(C(F)(F)F)nn1Cc1ccc(C#N)cc1", "target": "BRAF", "test": "cell-free assay, competition with immobilised ligand", "setting": "1 µM", "quantity": "remaining binding", "result": "91%"}
